Assay results from ChEMBL document CHEMBL5357047, “The development of thymol-isatin hybrids as broad-spectrum antibacterial agents with potent anti-MRSA activity” (RSC Med Chem, 2024).
≈ marks a conversion by molar mass, not a printed value. Calls of active or inactive are those of the source. No cut-off for these calls is given here.

Columns and labels:
Staphylococcus aureus [1] = assay: Anti-biofilm activity against Methicillin-resistant Staphylococcus aureus assessed as mean thickness of biofilm at 1/2XMIC measured after 48 hrs by crystal violet staining based phase contrast microscopy (reference value: 15.03+/-1.63 um); type: functional
Staphylococcus aureus [2] = assay: Anti-biofilm activity against Methicillin-resistant Staphylococcus aureus assessed as mean thickness of biofilm at 1XMIC measured after 48 hrs by crystal violet staining based phase contrast microscopy (reference value: 15.03+/-1.63 um); type: functional
Staphylococcus aureus [3] = assay: Anti-biofilm activity against Methicillin-resistant Staphylococcus aureus assessed as biofilm substrate coverage at 2XMIC measured after 48 hrs by crystal violet staining based phase contrast microscopy (reference value: 81.43+/-3.57%); type: functional
Staphylococcus aureus [4] = assay: Antibacterial activity against Methicillin-resistant Staphylococcus aureus infected in Galleria mellonella assessed as larva's survival rate at 5 to 10 mg/kg measured after 24 to 48 hrs; type: functional; conditions: dose 5-10 mg/kg, time 24-48 hrs
Method in brief: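 Galleria mellonella larvae (0.2–0.4 g, 10 per group) injected in the last proleg with MRSA at 5 × 10^8 ± 0.2 cells per larva, then given 2.5, 5 or 10 mg kg−1. Controls: untreated, PBS, and PBS + 2% DMSO vehicle. Held at 37 °C and checked every 12 h; larvae that were black and unresponsive counted dead. Bacterial burden by CFU at 0, 24 and 48 h.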

Staphylococcus aureus [5] = assay: Anti-biofilm activity against Methicillin-resistant Staphylococcus aureus assessed as biofilm substrate coverage at 1/2XMIC measured after 48 hrs by crystal violet staining based phase contrast microscopy (reference value: 81.43+/-3.57%); type: functional
[6] = Toxicity against Galleria mellonella assessed as metabolic activity of larva at 20 mg/kg measured every 12 hrs for 120 hrs; type: organism-based; conditions: in vivo
Method in brief: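 Uninfected Galleria mellonella larvae (0.2–0.4 g, ten per group) given 20 mg kg−1 compound, alongside untreated, PBS and PBS + 2% DMSO vehicle controls; held at 37 °C and checked every 12 h for 120 h. Larvae that turned black and gave no response to stimulus counted dead; percentage survival recorded.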

Staphylococcus aureus [7] = assay: Anti-biofilm activity against Methicillin-resistant Staphylococcus aureus assessed as reduction in biofilm formation at 1XMIC measured after 48 hrs by crystal violet staining based analysis; type: functional
Method in brief: (§1)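 Non-adherent cells washed off with water, stained with 0.5% crystal violet 30 min at 25 °C, dye eluted with 95% ethanol, OD 545 nm. Reported as % reduction versus untreated control. Triplicate.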

Staphylococcus aureus [8] = assay: Antibacterial activity against Staphylococcus aureus MTCC 740 assessed as inhibition of bacterial growth measured after 48 hrs by broth microdilution method; type: functional
Klebsiella pneumoniae = assay: Antibacterial activity against clinically isolated Klebsiella pneumoniae RBRJ024 assessed as inhibition of bacterial growth at 50 uM measured after 48 hrs by agar well diffusion method; type: functional; conditions: read-out: IZ
Staphylococcus aureus [9] = assay: Anti-biofilm activity against Methicillin-resistant Staphylococcus aureus assessed as reduction in biofilm formation at 1/2XMIC measured after 48 hrs by crystal violet staining based analysis; type: functional; method in brief: as §1
[10] = target: T1, 4,4'-diapophytoene synthase (Staphylococcus aureus) (UniProt A9JQL9); assay: Inhibition of CrtM in Methicillin-resistant Staphylococcus aureus assessed as inhibition of staphyloxanthin production by measuring reduction in 4,4'-diaponeurosporenic acid level at 1/4XMIC measured after 24 hrs by spectroscopic analysis
T1 sequence (whole entry): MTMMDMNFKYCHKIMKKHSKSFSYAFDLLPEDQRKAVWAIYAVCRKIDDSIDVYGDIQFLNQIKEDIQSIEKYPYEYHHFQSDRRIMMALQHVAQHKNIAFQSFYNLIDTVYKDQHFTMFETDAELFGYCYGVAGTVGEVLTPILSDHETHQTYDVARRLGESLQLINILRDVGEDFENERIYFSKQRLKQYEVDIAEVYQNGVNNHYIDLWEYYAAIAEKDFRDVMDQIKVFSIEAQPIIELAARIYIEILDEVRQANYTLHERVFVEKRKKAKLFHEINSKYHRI
Method in brief: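 Cells pelleted, PBS-washed, extracted overnight in methanol at 37 °C. Supernatant absorbance read at 462 nm (staphyloxanthin), 286 nm (4,4′-diapophytoene), 435 nm (4,4′-diaponeurosporene) or 455 nm (4,4′-diaponeurosporenic acid). % inhibition = (control − treated)/control × 100.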

[11] = test system: Staphylococcus epidermidis; assay: Bactericidal activity against Staphylococcus epidermidis MTCC 435 assessed as inhibition of bacterial growth measured after 48 hrs by agar plate method; type: functional
Method in brief: (§2)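 MBC: 10 μL from wells showing no INT colour change after broth microdilution subcultured on drug-free Mueller Hinton agar, 48 h at 37 °C aerobically; lowest concentration with no visible growth taken as MBC (μM). Triplicate.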

Staphylococcus aureus [12] = assay: Anti-biofilm activity against Methicillin-resistant Staphylococcus aureus assessed as interruption in well organized and aggregated biofilm at 1/2 to 2X MIC measured after 48 hrs by scanning electron microscopy; type: functional, organism-based
Staphylococcus aureus [13] = assay: Antibacterial activity against Methicillin-resistant Staphylococcus aureus ATCC 33591 assessed as inhibition of bacterial growth measured after 48 hrs by broth microdilution method; type: functional
[14] = Selectivity index, ratio of IC50 for cytotoxicity against mouse L929 cells to MIC for antibacterial activity against clinically isolated Methicillin-resistant Staphylococcus aureus; type: toxicity, cell-based; conditions: read-out: Selectivity Index
Staphylococcus aureus [15] = assay: Anti-biofilm activity against Methicillin-resistant Staphylococcus aureus assessed as biofilm volume/area at 2XMIC measured after 48 hrs by crystal violet staining based phase contrast microscopy (reference value: 18.37 +/-1.14 um3/um2); type: functional
Staphylococcus aureus [16] = assay: Bactericidal activity against Methicillin-resistant Staphylococcus aureus assessed as reduction in colony formation units at 1 to 2XMIC measured after 48 hrs by time-kill assay; type: functional, organism-based
Method in brief: (§3)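 Samples taken at 1, 2, 4, 8, 12, 24 and 48 h, diluted in 0.9% saline and plated on Mueller Hinton agar (48 h, 37 °C). CFU counted and log10 CFU mL−1 plotted against time. Triplicate.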

Staphylococcus aureus [17] = assay: Antibacterial activity against clinically isolated Staphylococcus aureus RBRJ010 assessed as inhibition of bacterial growth at 50 uM measured after 48 hrs by agar well diffusion method; type: functional; conditions: read-out: IZ
Staphylococcus aureus [18] = assay: Bactericidal activity against clinically isolated Staphylococcus aureus RBRJ010 assessed as inhibition of bacterial growth measured after 48 hrs by agar plate method; type: functional; method in brief: as §2
Staphylococcus aureus [19] = assay: Bacteriostatic activity against Methicillin-resistant Staphylococcus aureus assessed as reduction in colony formation units at 1/2XMIC measured after 48 hrs by time-kill assay; type: functional, organism-based; method in brief: as §3
Staphylococcus aureus [20] = assay: Antibacterial activity against clinically isolated Methicillin-resistant Staphylococcus aureus assessed as inhibition of bacterial growth measured after 48 hrs by broth microdilution method; type: functional
Staphylococcus aureus [21] = assay: Anti-biofilm activity against Methicillin-resistant Staphylococcus aureus assessed as biofilm volume/area at 1/2XMIC measured after 48 hrs by crystal violet staining based phase contrast microscopy (reference value: 18.37 +/-1.14 um3/um2); type: functional
Staphylococcus aureus [22] = assay: Anti-biofilm activity against Methicillin-resistant Staphylococcus aureus assessed as cell leakage and irregular surface at 1 to 2X MIC measured after 48 hrs by scanning electron microscopy; type: functional, organism-based
Staphylococcus aureus [23] = assay: Anti-biofilm activity against Methicillin-resistant Staphylococcus aureus assessed as reduction in biofilm formation at 2XMIC measured after 48 hrs by crystal violet staining based analysis; type: functional; method in brief: as §1

Compound `Cc1ccc(C(C)C)c(OCc2cn(CCCN3C(=O)C(=O)c4ccccc43)nn2)c1` has an Activity (Staphylococcus aureus [1]) of 2.97 um, an Activity (Staphylococcus aureus [2]) of 1.11 um and an Activity (Staphylococcus aureus [3]) of 1.83%. The Activity (Staphylococcus aureus [4]) was 90%, the Activity (Staphylococcus aureus [5]) was 19.12% and the Activity [6] was “Non-Toxic”. For the same compound, the “inhibition (INH)” value (Staphylococcus aureus [7]) was 89.63%, the MIC (Staphylococcus aureus [8]) was 1.9 µM (≈ 0.795 µg/mL) and the zone of inhibition at 50 µM (Klebsiella pneumoniae) was 21.2 mm. For the same compound, the “inhibition (INH)” value (Staphylococcus aureus [9]) was 78.43%, the inhibition [10] was 86% and the MBC [11] was 7.8 µM (≈ 3.26 µg/mL). For the same compound, the Activity (Staphylococcus aureus [12]) was “Active”, the MIC (Staphylococcus aureus [13]) was 3.9 µM (≈ 1.63 µg/mL) and the selectivity ratio [14] was 65. For the same compound, the Activity (Staphylococcus aureus [15]) was 0.69 um3/um2, the Activity (Staphylococcus aureus [16]) was “Active” and the zone of inhibition at 50 µM (Staphylococcus aureus [17]) was 27.1 mm. The MBC (Staphylococcus aureus [18]) was 3.9 µM (≈ 1.63 µg/mL), the Activity (Staphylococcus aureus [19]) was “Active” and the MIC (Staphylococcus aureus [20]) was 1.9 µM (≈ 0.795 µg/mL). For the same compound, the Activity (Staphylococcus aureus [21]) was 3.48 um3/um2, the Activity (Staphylococcus aureus [22]) was “Active” and the “inhibition (INH)” value (Staphylococcus aureus [23]) was 96.21%.
